The structures appear in SMILES notation.

For data set [1], the target named is T1, C-C chemokine receptor type 1 (Homo sapiens, UniProt P32246).
T1 sequence (P32246 whole entry): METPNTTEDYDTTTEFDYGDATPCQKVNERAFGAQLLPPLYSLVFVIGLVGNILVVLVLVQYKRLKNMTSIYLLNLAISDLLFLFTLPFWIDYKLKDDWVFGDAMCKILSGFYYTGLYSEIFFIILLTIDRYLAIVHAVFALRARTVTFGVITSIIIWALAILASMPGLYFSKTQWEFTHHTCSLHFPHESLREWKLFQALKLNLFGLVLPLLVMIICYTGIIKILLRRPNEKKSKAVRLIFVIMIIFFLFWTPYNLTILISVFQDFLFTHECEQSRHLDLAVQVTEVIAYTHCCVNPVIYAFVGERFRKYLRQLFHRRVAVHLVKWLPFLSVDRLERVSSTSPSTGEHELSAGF
Description: Displacement of [125I]-MIP1-alpha from human recombinant CCR1 expressed in HEK293 cells after 4 hrs by SPA. Format: cell-based. In outline:
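This was a SPA binding assay on membranes from HEK293 cells stably expressing human CCR1 from an episomal vector. Buffer was 130 mM NaCl, 5 mM KCl, 1 mM MnCl2, 50 mM Tris-HCl pH 7.4, 0.1% BSA, with SPA beads at 10 mg/ml. Compound dilutions were added, then [125I]-MIP1a at 0.1 nM final. Plates were spun 2 min, incubated 4 h, then scintillation-counted.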

Data set [2] can be described thus: Metabolic stability in human liver microsomes assessed as compound remaining at 1 uM after 30 mins. It is filed as ADME, Microsome. To be noted: read-out: Stability. In outline: (§1)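 Rat or human liver microsomes (300 nM cytochrome P450) were incubated in phosphate buffer pH 7.4 with test compound and 1 mM NADPH for 30 min at 37 °C. Reactions were stopped with acetonitrile and centrifuged. Samples were analyzed by LC/MS as percent parent remaining at 30 min.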

A short description of data set [3]: Metabolic stability in rat liver microsomes assessed as compound remaining at 1 uM after 30 mins. To be noted: read-out: Stability. It is filed as ADME, Microsome. In outline: as §1
Data set [4] can be described thus: (§2) AUC (0 to infinity) in Sprague-Dawley rat at 5 mg/kg, po. It is filed as ADME, organism-based, Plasma. Details: time infinity, dose 5 mg/kg, route oral; call rule not given here. To be noted: Sprague-Dawley, plasma. In outline:
(§3)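 Male Sprague-Dawley rats (3–4) were gavaged at 5 mg/kg in 0.5% methyl cellulose, either singly or in a cassette. Serial arterial-cannula blood was drawn up to 6 or 24 h. Parent compound was measured in plasma by LC/MS/MS after protein precipitation. Parameters came from non-compartmental analysis.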

The subject of the next data set is Rattus norvegicus. The description is as §2. Format: ADME, organism-based, Plasma. To be noted: in vivo. The arrangement: time infinity, dose 5 mg/kg, route oral. In outline:
as §3

A short description of data set [5]: Half life in Sprague-Dawley rat plasma at 5 mg/kg, po. Format: ADME, organism-based. The arrangement: dose 5 mg/kg, route oral. In outline: as §3
A short description of data set [6]: Oral bioavailability in Sprague-Dawley rat plasma at 5 mg/kg. It is filed as ADME, organism-based. The procedure, abridged: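 Male Sprague-Dawley rats (3–4) received an oral gavage of 5 mg/kg in 0.5% methyl cellulose and, separately, 1 mg/kg intravenously via an indwelling catheter. Serial arterial blood was collected. Plasma parent compound was measured by LC/MS/MS after protein precipitation. Bioavailability came from non-compartmental analysis.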

Data set [7] can be described thus: Tmax in Sprague-Dawley rat plasma at 5 mg/kg, po. Format: ADME, organism-based. The arrangement: dose 5 mg/kg, route oral. The procedure, abridged: as §3
Data set [8] is described as follows: Cmax in Sprague-Dawley rat plasma at 5 mg/kg, po. It is filed as ADME, organism-based. Details: dose 5 mg/kg, route oral. In outline:
as §3

The target in another data set is Cytochrome P450 3A4 (Homo sapiens, UniProt P08684). Description: Inhibition of human recombinant CYP3A4 at < 10 uM. Format: ADME. To be noted: recombinant enzyme. The procedure, abridged: (§4)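 Each human recombinant CYP isoenzyme (1A2, 2C9, 2C19, 2D6, 3A4) was run with its own fluorogenic substrate, with test compound up to […]. Fluorescence was read after a defined reaction time. Percent inhibition was fitted against log concentration to give IC50.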

The next data set deals with Cytochrome P450 2D6 (Homo sapiens, UniProt P10635). Description: Inhibition of human recombinant CYP2D6 at < 10 uM. Format: ADME. To be noted: recombinant enzyme. The procedure, abridged: as §4
Another data set addresses Cytochrome P450 2C9 (Homo sapiens, UniProt P11712). Description: Inhibition of human recombinant CYP2C9 at < 10 uM. It is filed as ADME. To be noted: recombinant enzyme. The procedure, abridged:
as §4

A further data set has as its target T2, Cytochrome P450 1A2 (Homo sapiens, UniProt P05177).
T2 sequence (P05177 whole entry): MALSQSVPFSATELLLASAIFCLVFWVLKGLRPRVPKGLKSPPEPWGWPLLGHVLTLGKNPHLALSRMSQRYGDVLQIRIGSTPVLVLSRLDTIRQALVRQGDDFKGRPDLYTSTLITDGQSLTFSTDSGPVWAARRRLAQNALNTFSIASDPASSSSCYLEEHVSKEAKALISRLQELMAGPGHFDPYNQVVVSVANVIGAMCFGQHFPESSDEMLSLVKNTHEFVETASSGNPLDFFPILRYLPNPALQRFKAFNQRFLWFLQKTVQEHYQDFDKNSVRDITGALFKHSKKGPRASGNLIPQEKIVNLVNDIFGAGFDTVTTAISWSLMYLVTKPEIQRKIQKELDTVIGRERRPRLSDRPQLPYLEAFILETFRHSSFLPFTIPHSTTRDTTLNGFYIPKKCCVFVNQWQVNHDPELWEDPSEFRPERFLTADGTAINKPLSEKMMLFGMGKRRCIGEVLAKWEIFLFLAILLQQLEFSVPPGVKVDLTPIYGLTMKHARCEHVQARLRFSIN
Description: Inhibition of human recombinant CYP1A2 at < 10 uM. It is filed as ADME. To be noted: recombinant enzyme. The procedure, abridged: as §4

A further data set addresses Cytochrome P450 2C19 (Homo sapiens, UniProt P33261). Description: Inhibition of human recombinant CYP2C19 at < 10 uM. Format: ADME. To be noted: recombinant enzyme. The procedure, abridged: as §4
Data set [9] in a line: Antagonist activity at CCR1 in human THP1 cells assessed as inhibition of CCL3-induced chemotaxis after 3 hrs. To be noted: thp-1.

Chain of Cytochrome P450 2C19 (P33261 whole entry): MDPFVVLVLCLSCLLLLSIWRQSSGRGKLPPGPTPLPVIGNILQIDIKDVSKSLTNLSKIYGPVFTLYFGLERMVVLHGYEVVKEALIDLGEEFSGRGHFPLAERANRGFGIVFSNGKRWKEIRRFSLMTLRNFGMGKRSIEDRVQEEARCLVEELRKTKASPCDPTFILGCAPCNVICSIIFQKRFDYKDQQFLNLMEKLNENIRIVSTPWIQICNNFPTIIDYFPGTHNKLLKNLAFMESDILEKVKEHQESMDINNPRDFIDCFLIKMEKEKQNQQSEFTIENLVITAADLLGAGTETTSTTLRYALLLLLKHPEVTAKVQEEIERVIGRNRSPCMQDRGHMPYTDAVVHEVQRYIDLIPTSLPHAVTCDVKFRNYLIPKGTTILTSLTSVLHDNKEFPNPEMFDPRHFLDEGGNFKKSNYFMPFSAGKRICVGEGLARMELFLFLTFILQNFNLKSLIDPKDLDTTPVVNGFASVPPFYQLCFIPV
Chain of Cytochrome P450 3A4 (P08684 whole entry): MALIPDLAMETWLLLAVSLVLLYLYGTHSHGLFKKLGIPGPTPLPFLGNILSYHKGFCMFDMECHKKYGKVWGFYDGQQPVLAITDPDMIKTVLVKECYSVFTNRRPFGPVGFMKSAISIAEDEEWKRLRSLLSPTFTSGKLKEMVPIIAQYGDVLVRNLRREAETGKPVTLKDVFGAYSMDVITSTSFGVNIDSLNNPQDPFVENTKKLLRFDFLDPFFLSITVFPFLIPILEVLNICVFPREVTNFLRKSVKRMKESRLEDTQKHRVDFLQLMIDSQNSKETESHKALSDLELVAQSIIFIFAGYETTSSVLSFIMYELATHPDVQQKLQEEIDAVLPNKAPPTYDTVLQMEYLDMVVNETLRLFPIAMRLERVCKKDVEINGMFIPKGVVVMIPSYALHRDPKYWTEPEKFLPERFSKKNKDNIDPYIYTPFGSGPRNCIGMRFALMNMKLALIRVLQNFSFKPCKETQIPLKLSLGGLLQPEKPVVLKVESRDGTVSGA
Chain of Cytochrome P450 2C9 (P11712 whole entry): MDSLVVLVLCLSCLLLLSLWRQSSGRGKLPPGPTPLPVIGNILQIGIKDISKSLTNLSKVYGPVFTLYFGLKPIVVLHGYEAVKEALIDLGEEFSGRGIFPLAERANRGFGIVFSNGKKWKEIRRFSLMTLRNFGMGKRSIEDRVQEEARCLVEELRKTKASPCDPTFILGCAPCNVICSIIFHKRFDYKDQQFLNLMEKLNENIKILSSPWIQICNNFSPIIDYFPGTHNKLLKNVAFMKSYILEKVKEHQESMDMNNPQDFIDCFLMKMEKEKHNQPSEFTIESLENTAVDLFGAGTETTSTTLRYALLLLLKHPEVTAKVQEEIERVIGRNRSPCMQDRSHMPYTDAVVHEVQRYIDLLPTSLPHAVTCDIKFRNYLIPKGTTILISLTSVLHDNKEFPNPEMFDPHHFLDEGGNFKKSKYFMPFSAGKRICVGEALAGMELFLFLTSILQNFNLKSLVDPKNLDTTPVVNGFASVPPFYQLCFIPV
Chain of Cytochrome P450 2D6 (P10635 whole entry): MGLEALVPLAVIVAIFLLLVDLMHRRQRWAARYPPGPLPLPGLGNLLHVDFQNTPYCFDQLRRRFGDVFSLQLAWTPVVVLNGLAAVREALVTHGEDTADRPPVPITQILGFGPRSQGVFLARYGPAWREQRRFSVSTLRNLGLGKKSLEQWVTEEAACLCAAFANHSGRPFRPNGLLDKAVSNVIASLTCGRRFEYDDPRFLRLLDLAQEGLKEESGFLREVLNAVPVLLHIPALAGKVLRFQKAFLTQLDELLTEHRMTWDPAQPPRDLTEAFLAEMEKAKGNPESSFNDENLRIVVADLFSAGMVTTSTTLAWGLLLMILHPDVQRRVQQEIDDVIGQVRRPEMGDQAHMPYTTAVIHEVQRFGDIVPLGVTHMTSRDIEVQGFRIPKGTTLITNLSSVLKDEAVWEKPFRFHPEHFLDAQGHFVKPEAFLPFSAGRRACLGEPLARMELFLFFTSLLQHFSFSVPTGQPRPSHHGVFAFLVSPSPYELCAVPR

Regarding `O=C(Nc1ccc(C(F)(F)F)cc1)N1CCC[C@@H]1c1ncnn1Cc1ccc(Cl)cc1`, the IC50 in data set [1] was 32 nM. The remaining at 0.5 h, 1 µM in [2] amounted to 61%; in [3], 81%. The molecule further showed an AUC(0-inf) in data set [4] of 4460 ng·h/mL.
As for `Cc1nnc([C@H]2CCCN2C(=O)Nc2ccc(C(F)(F)F)cc2)n1Cc1ccc(Cl)cc1`, the IC50 in [1] was 69 nM. Further, the remaining at 0.5 h, 1 µM in data set [2] worked out at 100%; in [3], 87%. In the data set with Rattus norvegicus, this molecule returned an AUC of 7649 ng·h/mL. The half-life in data set [5] was 3.8 h. In addition, in data set [6], the bioavailability worked out at 26%. Further, the Tmax in data set [7] was 1.1 h. The concentration in data set [8] peaked (Cmax) at 1120 ng/mL. Besides, the “inhibition (INH)” value on Cytochrome P450 3A4, at Cytochrome P450 2D6, at Cytochrome P450 2C9, on Cytochrome P450 1A2 and at Cytochrome P450 2C19 was “Not Active” in each case.
`O=C(Nc1ccc(C(F)(F)F)cc1)N1CCC[C@@H]1c1nnnn1Cc1ccc(Cl)cc1`: in [1], the IC50 is 20 nM. Moreover, the figures for the remaining at 0.5 h, 1 µM in [2] and in [3] were 59% and 25%, respectively.
For the molecule `Cc1nc([C@H]2CCCN2C(=O)Nc2ccc(C(F)(F)F)cc2)n(Cc2ccc(Cl)cc2)n1`, in data set [1], the IC50 was 810 nM.
Regarding `O=C(Nc1ccc(C(F)(F)F)cc1)N1CCC[C@@H]1c1nncn1Cc1ccc(Cl)cc1`, the IC50 in data set [1] worked out at 17 nM. The values for the remaining at 0.5 h, 1 µM in data set [2] and in data set [3] were 52% and 41%, respectively. In data set [4], this molecule yielded an AUC(0-inf) of 657 ng·h/mL.
Consider `O=C(Nc1ccc(C(F)(F)F)cc1)N1CCCC1c1nccn1Cc1ccc(Cl)cc1` (stereo not given), for which the IC50 in [1] was found to be 65 nM. In addition, the results for the remaining at 0.5 h, 1 µM in data set [2] and in [3] were 39% and 55%, respectively. The same molecule yielded an AUC(0-inf) in [4] of 100 ng·h/mL.
For `CN(Cc1ccc(Cl)cc1)C(=O)[C@H]1CCCN1C(=O)Nc1ccc(C(F)(F)F)cc1`, the half-inhibitory concentration (IC50) in [9] was found to be 22 nM.

Values taken from ChEMBL document CHEMBL1221349, “Novel pyrrolidine heterocycles as CCR1 antagonists” (Bioorg Med Chem Lett, 2010).
